Test results taken from ChEMBL document CHEMBL5674883, “The Heterochromatin Landscape in Migrating Cells and the Importance of H3K27me3 for Associated Transcriptome Alterations” (Cells, 2018).

How the values were obtained:
Type in all cases: cell-based
[1] = target: T1, RNA polymerase II (Mus musculus) (UniProt P08775+Q8CFI7+P97760+A0A3Q4L2S8+Q80UW8+P61219+P62488+Q923G2+P60898+O08740+Q63871+P62876); assay: Inhibition of RNA polymerase II in mouse B16-F1 migrating cells assessed as fold change in Rpl14-RNA stability at 0.1 mM measured by […] analysis relative to control cells
[2] = target: T1, RNA polymerase II (Mus musculus); assay: Inhibition of RNA polymerase II in mouse B16-F1 migrating cells assessed as fold change in Adam17-RNA stability at 0.1 mM measured by […] analysis relative to control cells
[3] = target: T1, RNA polymerase II (Mus musculus); assay: Inhibition of RNA polymerase II in mouse B16-F1 migrating cells assessed as fold change in Abi1-RNA stability at 0.1 mM measured by […] analysis relative to control cells
[4] = target: T1, RNA polymerase II (Mus musculus); assay: Inhibition of RNA polymerase II in mouse B16-F1 migrating cells assessed as fold change in Rest-RNA stability at 0.1 mM measured by […] analysis relative to control cells
[5] = target: T1, RNA polymerase II (Mus musculus); assay: Inhibition of RNA polymerase II in mouse B16-F1 migrating cells assessed as fold change in Lamp2-RNA stability at 0.1 mM measured by ChIP-seq analysis relative to control cells
[6] = target: T1, RNA polymerase II (Mus musculus); assay: Inhibition of RNA polymerase II in mouse B16-F1 migrating cells assessed as fold change in Fkbp8-RNA stability at 0.1 mM measured by ChIP-seq analysis relative to control cells
[7] = target: T1, RNA polymerase II (Mus musculus); assay: Inhibition of RNA polymerase II in mouse B16-F1 migrating cells assessed as fold change in Crbn-RNA stability at 0.1 mM measured by ChIP-seq analysis relative to control cells
[8] = target: T1, RNA polymerase II (Mus musculus); assay: Inhibition of RNA polymerase II in mouse B16-F1 migrating cells assessed as fold change in Xpo1-RNA stability at 0.1 mM measured by […] analysis relative to control cells
[9] = target: T1, RNA polymerase II (Mus musculus); assay: Inhibition of RNA polymerase II in mouse B16-F1 migrating cells assessed as fold change in Tk2-RNA stability at 0.1 mM measured by […] analysis relative to control cells
[10] = target: T1, RNA polymerase II (Mus musculus); assay: Inhibition of RNA polymerase II in mouse B16-F1 migrating cells assessed as fold change in Cdk5rap3-RNA stability at 0.1 mM measured by […] analysis relative to control cells
Outline: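 Mouse B16-F1 melanoma cells grown to confluence on fibronectin in DMEM/10% FCS at 37 °C, 7% CO2. Migration induced by multiple scratches and 3 h incubation; unscratched controls. DRB 0.1 mM added 3 h before lysis. RNA from poly A-selected mRNA was sequenced (RNA-seq, three replicates per DRB group). Fold change computed for DRB-treated migrating vs DRB-treated control cells; cutoffs fold change >1.3, FDR <0.05.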

[11] = target: T1, RNA polymerase II (Mus musculus); assay: Inhibition of RNA polymerase II in mouse B16-F1 migrating cells assessed as fold change in Rps8-RNA stability at 0.1 mM measured by […] analysis relative to control cells
[12] = target: T1, RNA polymerase II (Mus musculus); assay: Inhibition of RNA polymerase II in mouse B16-F1 migrating cells assessed as fold change in Dpy19l4-RNA stability at 0.1 mM measured by ChIP-seq analysis relative to control cells
[13] = target: T1, RNA polymerase II (Mus musculus); assay: Inhibition of RNA polymerase II in mouse B16-F1 migrating cells assessed as fold change in Nae1-RNA stability at 0.1 mM measured by ChIP-seq analysis relative to control cells
[14] = target: Histone-lysine N-methyltransferase EZH2 (Mus musculus) (UniProt Q61188); assay: Inhibition of EZH2 in mouse B16-F1 migrating cells assessed as fold change in H3K27me3-dependent regulated Ddit4-mRNA expression at 3 uM measured by […] analysis relative to control cells
Chain of Histone-lysine N-methyltransferase EZH2 (Mus musculus) (Q61188 whole entry): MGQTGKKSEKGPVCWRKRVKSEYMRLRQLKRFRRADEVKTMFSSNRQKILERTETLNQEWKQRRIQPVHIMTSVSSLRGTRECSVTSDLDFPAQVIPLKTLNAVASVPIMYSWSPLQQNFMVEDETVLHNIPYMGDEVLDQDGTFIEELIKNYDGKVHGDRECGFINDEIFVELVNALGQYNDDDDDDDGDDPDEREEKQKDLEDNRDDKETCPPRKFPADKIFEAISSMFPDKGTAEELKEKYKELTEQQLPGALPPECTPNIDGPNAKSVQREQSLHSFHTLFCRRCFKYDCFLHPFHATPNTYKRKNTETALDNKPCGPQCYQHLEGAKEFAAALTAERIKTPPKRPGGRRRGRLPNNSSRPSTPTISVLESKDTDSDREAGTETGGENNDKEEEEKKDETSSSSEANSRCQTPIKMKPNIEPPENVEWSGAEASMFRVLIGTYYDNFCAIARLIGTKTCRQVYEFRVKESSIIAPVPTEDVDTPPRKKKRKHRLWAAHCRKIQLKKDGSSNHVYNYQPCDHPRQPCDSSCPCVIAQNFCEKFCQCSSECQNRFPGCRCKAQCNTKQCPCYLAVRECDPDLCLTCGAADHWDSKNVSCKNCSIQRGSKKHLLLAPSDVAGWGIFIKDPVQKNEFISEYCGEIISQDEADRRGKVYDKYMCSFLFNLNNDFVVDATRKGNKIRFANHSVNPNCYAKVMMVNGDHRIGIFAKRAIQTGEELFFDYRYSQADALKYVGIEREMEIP
Outline: (§1)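 Confluent B16-F1 cells on fibronectin-coated plates were scratched at multiple sites, washed once with DMEM and left to migrate 3 h in growth medium (37 °C, 7% CO2); unscratched cells served as control. GSK343 (3 µM) was added 3 h before lysis. Poly A mRNA was sequenced (RNA-seq), with 5 replicates for untreated and 3 for treated cells. Differential expression was called by linear model with batch correction, at FDR <0.05 and fold change ≥1.3.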

[15] = target: Histone-lysine N-methyltransferase EZH2 (Mus musculus) (UniProt Q61188); assay: Inhibition of EZH2 in mouse B16-F1 migrating cells assessed as fold change in H3K27me3-buffered regulated Edrf1-mRNA expression at 3 uM measured by ChIP-seq analysis relative to control cells
Outline: (§2)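 Confluent B16-F1 cells on fibronectin-coated plates, cultured at 37 °C and 7% CO2, were scratched at multiple sites to induce migration. They were then held 3 h in growth medium containing 3 µM GSK343, with the inhibitor added 3 h before lysis. Unscratched cells served as controls. Poly A mRNA was analysed by RNA-seq (n=3 GSK343, n=5 controls). Linear models removed batch effects, and buffered genes were those altered only under GSK343 (FDR <0.05, fold change >1.3).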

[16] = target: Histone-lysine N-methyltransferase EZH2 (Mus musculus) (UniProt Q61188); assay: Inhibition of EZH2 in mouse B16-F1 migrating cells assessed as fold change in H3K27me3-dependent regulated Id1-mRNA expression at 3 uM measured by […] analysis relative to control cells; outline: as §1
[17] = target: Histone-lysine N-methyltransferase EZH2 (Mus musculus) (UniProt Q61188); assay: Inhibition of EZH2 in mouse B16-F1 migrating cells assessed as fold change in H3K27me3-buffered regulated Slc26a2-mRNA expression at 3 uM measured by […] analysis relative to control cells; outline: as §1
[18] = target: Histone-lysine N-methyltransferase EZH2 (Mus musculus) (UniProt Q61188); assay: Inhibition of EZH2 in mouse B16-F1 migrating cells assessed as fold change in H3K27me3-buffered regulated 1810058I24Rik-mRNA expression at 3 uM measured by ChIP-seq analysis relative to control cells; outline: as §2
[19] = target: Histone-lysine N-methyltransferase EZH2 (Mus musculus) (UniProt Q61188); assay: Inhibition of EZH2 in mouse B16-F1 migrating cells assessed as fold change in H3K27me3-buffered regulated Rassf1-mRNA expression at 3 uM measured by […] analysis relative to control cells; outline: as §2
[20] = target: Histone-lysine N-methyltransferase EZH2 (Mus musculus) (UniProt Q61188); assay: Inhibition of EZH2 in mouse B16-F1 migrating cells assessed as fold change in H3K27me3-buffered regulated Pygm-mRNA expression at 3 uM measured by […] analysis relative to control cells; outline: as §2
[21] = target: Histone-lysine N-methyltransferase EZH2 (Mus musculus) (UniProt Q61188); assay: Inhibition of EZH2 in mouse B16-F1 migrating cells assessed as fold change in H3K27me3-buffered regulated Lrp4-mRNA expression at 3 uM measured by […] analysis relative to control cells; outline: as §2
[22] = target: Histone-lysine N-methyltransferase EZH2 (Mus musculus) (UniProt Q61188); assay: Inhibition of EZH2 in mouse B16-F1 migrating cells assessed as fold change in H3K27me3-buffered regulated Ttc14-mRNA expression at 3 uM measured by ChIP-seq analysis relative to control cells; outline: as §1
[23] = target: Histone-lysine N-methyltransferase EZH2 (Mus musculus) (UniProt Q61188); assay: Inhibition of EZH2 in mouse B16-F1 migrating cells assessed as fold change in H3K27me3-buffered regulated Gabre-mRNA expression at 3 uM measured by ChIP-seq analysis relative to control cells; outline: as §2
[24] = target: Histone-lysine N-methyltransferase EZH2 (Mus musculus) (UniProt Q61188); assay: Inhibition of EZH2 in mouse B16-F1 migrating cells assessed as fold change in H3K27me3-buffered regulated Map3k20-mRNA expression at 3 uM measured by ChIP-seq analysis relative to control cells; outline: as §2

OC[C@H]1O[C@@H](n2cnc3cc(Cl)c(Cl)cc32)[C@H](O)[C@@H]1O
log2FC [1]: 0.49
log2FC [2]: -0.56
log2FC [3]: -0.62
log2FC [4]: -0.79
log2FC [5]: -0.43
log2FC [6]: 0.41
log2FC [7]: -0.45
log2FC [8]: -0.58
log2FC [9]: 0.79
log2FC [10]: 0.49
log2FC [11]: 0.41
log2FC [12]: -0.58
log2FC [13]: -0.43

CCCc1cc(C)[nH]c(=O)c1CNC(=O)c1cc(-c2ccnc(N3CCN(C)CC3)c2)cc2c1cnn2C(C)C
log2FC [14]: -0.53
log2FC [15]: -0.41
log2FC [16]: 0.16
log2FC [17]: 0.38
log2FC [18]: 0.47
log2FC [19]: -0.52
log2FC [20]: 0.85
log2FC [21]: -0.39
log2FC [22]: -0.44
log2FC [23]: -0.84
log2FC [24]: -0.41
